Data taken from the M2OR odorant receptor database.

These compounds were tested against T1, OR2M7 (Homo sapiens) (UniProt Q8NG81). Settings: stereoisomer not certain.
T1 sequence (whole entry): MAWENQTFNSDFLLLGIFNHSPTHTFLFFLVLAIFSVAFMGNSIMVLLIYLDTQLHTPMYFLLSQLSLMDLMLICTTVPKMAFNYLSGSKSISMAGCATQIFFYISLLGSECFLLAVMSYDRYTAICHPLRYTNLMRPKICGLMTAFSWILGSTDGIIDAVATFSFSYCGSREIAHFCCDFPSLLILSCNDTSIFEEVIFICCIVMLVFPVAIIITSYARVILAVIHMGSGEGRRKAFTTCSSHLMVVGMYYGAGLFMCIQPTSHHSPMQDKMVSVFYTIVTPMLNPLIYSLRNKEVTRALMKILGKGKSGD
Procedure, shortened: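 Assay methods differ from source to source, frequently being transient luciferase assays in mammalian cell lines. For each receptor–molecule pair, the label responsive (active) applies when the original authors judged the measured signal statistically different from baseline, and non-responsive (inactive) applies otherwise.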

Odorant receptor agonist call, inactive:
C=C(C)C1CCC(C)C(=O)C1 (configuration not stated), CCC(=O)C(=O)CC, CC(=O)OCC=C(C)C, CC(=O)Oc1ccccc1, CCCCCCOC(C)=O, O=C1Cc2ccccc2O1, CCCCC(=O)CC, CC12CCC(CC1=O)C2(C)C (configuration not stated), c1ccccc1, CCCCCCCCCS, CCCCCCCO, COc1cc(C(=O)O)ccc1O, CCCCCC=O, CCCCC(C)=O, CCCC(C)=O, CCCCCO, CCCCOC=O, CCCCCCCCCCO, CCC(=O)O, C=CCOC(=O)CCCCCC, CCCCC(=O)O, CCCCCC1=C(C)CCC1=O, CCCCCCC(=O)[O-].[H+], CCC(S)C(C)CO (configuration not stated), O=c1ccc2ccccc2o1, CCCCCCCC(C)=O, CCCCCCCCO
